For eight molecules, IC50 results are on record in ChEMBL document CHEMBL5376013, “Design, synthesis and biological evaluation of novel morpholinopyrimidine-5-carbonitrile derivatives as dual PI3K/mTOR inhibitors” (RSC Med Chem, 2024).

SMILES strings stand for the structures. pIC50: −log10 of the molar value.

Data set [1] is described as follows: Cytotoxicity against human PCS-800-011 cells assessed as inhibition of cell growth by MTT assay. The data set is classed as toxicity, cell-based. In general terms: Tetrazolium assays rely on reduction of a dye to a coloured formazan, in cell work by metabolically active cells.
Data set [2] has as its system SR. The data set is described as follows: cells. The settings on record: Homo sapiens.
The next data set has as its system A549. Briefly: Antiproliferative activity against human A549 cells assessed as inhibition of cell growth by MTT assay. Format: functional, cell-based.
For the next data set, the system named is MCF7. The data set is described as follows: Antiproliferative activity against human MCF7 cells assessed as inhibition of cell growth by MTT assay. Format: functional, cell-based.
A further data set has as its system PC-3. Briefly: Antiproliferative activity against human PC-3 cells assessed as inhibition of cell growth by MTT assay. The data set is classed as functional, cell-based.
In data set [3] the target is Serine/threonine-protein kinase mTOR (Homo sapiens, UniProt P42345). Briefly: Inhibition of mTOR (unknown origin) incubated for 1 hr by ELISA analysis. The essentials: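 Glutathione-coated plate loaded with mTOR substrate (1 h, room temperature). mTOR with compound in 2X kinase assay buffer, 30 min at 30 °C, then stop solution. Phospho-p70S6K-T389 detected by primary antibody, then HRP conjugate (1 h each), TMB, A450 with 540 or 595 nm reference.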
In general terms: An ELISA detects its analyte on a solid surface through an enzyme-linked reagent.

The nature of data set [4]: Inhibition of PI3K (unknown origin). Details: species or system Homo sapiens. The essentials:
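ELISA kit PI3 kinase assay with LY294002 as reference. Inhibitor preincubated 10 min before PIP2 substrate in kinase reaction buffer (25 µl final), 1 h reaction. Product detected by competition with biotinylated PIP3 for GRP1, with SA-HRP and TMB colour.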

Data set [5] relates to SR. Briefly: Antiproliferative activity against human SR cells assessed as inhibition of cell growth. Format: functional, cell-based. The essentials: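 SR leukemia cells from ATCC were cultured in DMEM with 10% FBS, 10 ug/ml insulin and 1% penicillin-streptomycin. Reconstituted MTT was added at 10% of culture volume for 2–4 h. Formazan was dissolved in solubilization solution and read at 570 nm. Viability was calculated as treated A570 over untreated A570 ×100, with dose-response curves.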

As a reminder, the pIC50 is the IC50 on a negative log10 scale, so that one unit is a factor of ten. On to `CN[C@@H]1C[C@H]2O[C@@](C)([C@@H]1OC)n1c3ccccc3c3c4c(c5c6ccccc6n2c5c31)C(=O)NC4` [STAUROSPORINE], for which, in data set [1], the pIC50 was 4.74.

In the case of `O=c1[nH]cc(F)c(=O)[nH]1` [FLUOROURACIL], in the data set with SR [2], the pIC50 is 5.13.

Consider `O=S1(=O)CCc2nc(N3N=C(c4ccc(F)cc4)C[C@@H]3c3ccc(Cl)c(Cl)c3)nc(N3CCOCC3)c2C1`, for which the pIC50 in the data set on A549 is 4.62; with MCF7, 4.51; with PC-3, 4.72.

Turning to `CO[C@H]1C[C@@H]2CC[C@@H](C)[C@@](O)(O2)C(=O)C(=O)N2CCCC[C@H]2C(=O)O[C@H]([C@H](C)C[C@@H]2CC[C@@H](OCCO)[C@H](OC)C2)CC(=O)[C@H](C)/C=C(\C)[C@@H](O)[C@@H](OC)C(=O)[C@H](C)C[C@H](C)/C=C/C=C/C=C/1C` [EVEROLIMUS], the pIC50 in data set [3] is 6.28.

In turn, `COc1cccc2c1C(=O)c1c(O)c3c(c(O)c1C2=O)C[C@@](O)(C(=O)CO)C[C@@H]3O[C@H]1C[C@H](N)[C@H](O)[C@H](C)O1` [DOXORUBICIN] gave a negative-log IC50 (pIC50) with SR [2] of 6.23.

In the case of `COc1ccc(-c2nc(N/N=C/c3cccc(Br)c3)nc(N3CCOCC3)c2C#N)cc1`, the pIC50 in data set [4] is 5.22; with SR [5], 6.12.

As to `COc1ccc(-c2nc(N/N=C/c3cccc(O)c3)nc(N3CCOCC3)c2C#N)cc1`, the results for the negative-log IC50 (pIC50) (in data set [4]; with SR [5]) were 5.22 and 4.87, respectively.

With `COc1ccc(-c2nc(N/N=C/c3ccc(O)c(OC)c3)nc(N3CCOCC3)c2C#N)cc1`, the negative logarithm of the IC50 (pIC50) in data set [4] was 5.22; in the data set with SR [5], 5.36.
